# Test results from ChEMBL document CHEMBL1126899, “Nonpeptide angiotensin II antagonists derived from 1H-pyrazole-5-carboxylates and 4-aryl-1H-imidazole-5-carboxylates” (J Med Chem, 1993).
# Active and inactive are the calls of the source. The calls are words filed in the database; no cut-off is given here.
# How the values were obtained:
# Rattus norvegicus [1] = assay: Peak percent inhibition of Angiotensin II pressor response in conscious, normotensive rats at 1 mg/kg po; format: functional
# Summary of the method: (§1)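 Male Sprague-Dawley rats (300–400 g), conscious, catheterized for iv dosing and for arterial pressure and heart rate. Compound given iv or po; PEG 400 vehicle in some oral cases. AII 0.1 μg/kg iv boluses at set intervals afterward. % inhibition of the MAP rise was calculated at each time point, and the peak was taken. Averaged from at least two rats unless noted.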
# Rattus norvegicus [2] = assay: Time to produce onset of action for inhibition of Angiotensin II pressor response in conscious, normotensive rats at 0.1 mg/kg iv; format: functional
# Summary of the method: (§2)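 Conscious male Sprague-Dawley rats (300–400 g), instrumented for iv dosing and arterial pressure. A single iv or po bolus of compound (PEG 400 for some oral doses), then repeated AII challenges at 0.1 μg/kg iv. […] Averaged from at least two rats unless noted.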
# Rattus norvegicus [3] = assay: Peak percent inhibition of Angiotensin II pressor response in conscious, normotensive rats at 0.1 mg/kg iv; format: functional; summary of the method: as §1
# Rattus norvegicus [4] = assay: Time to produce onset of action for inhibition of Angiotensin II pressor response in conscious, normotensive rats at 1 mg/kg po; format: functional; summary of the method: as §2
# Rattus norvegicus [5] = assay: Peak percent inhibition of Angiotensin II pressor response in conscious, normotensive rats at 0.1 mg/kg po; format: functional; summary of the method: as §1
# Rattus norvegicus [6] = assay: Peak percent inhibition of Angiotensin II pressor response in conscious, normotensive rats at 0.3 mg/kg iv; format: functional; summary of the method: as §1
# Rattus norvegicus [7] = assay: Peak percent inhibition of Angiotensin II pressor response in conscious, normotensive rats at 0.3 mg/kg po; format: functional; summary of the method: as §1
# [8] = biological target: T1, Type-1 angiotensin II receptor (Oryctolagus cuniculus, UniProt P34976); assay: Evaluation of Angiotensin II antagonistic activity by displacement of [125I]-Sar Ile-AII at the rabbit aorta Angiotensin II receptor, type 1; format: tissue-based
# T1 sequence (P34976 whole entry): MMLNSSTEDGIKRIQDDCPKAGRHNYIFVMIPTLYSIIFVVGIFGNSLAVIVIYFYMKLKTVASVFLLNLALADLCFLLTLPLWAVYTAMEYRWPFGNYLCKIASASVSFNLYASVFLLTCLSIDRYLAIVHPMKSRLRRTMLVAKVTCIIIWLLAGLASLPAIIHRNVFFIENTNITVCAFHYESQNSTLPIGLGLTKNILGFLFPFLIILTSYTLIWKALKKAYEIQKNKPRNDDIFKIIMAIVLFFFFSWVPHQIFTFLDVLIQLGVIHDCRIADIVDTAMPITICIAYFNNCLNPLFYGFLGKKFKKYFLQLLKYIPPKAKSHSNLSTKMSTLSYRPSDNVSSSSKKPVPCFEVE
# Summary of the method: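 Rabbit aorta membranes, run without BSA. Competition against [¹²⁵I]Sar¹Ile⁸-AII, in duplicate tubes. Some values are means of two or more separate assays. Standard error is estimated at <30% of the mean.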
# Rattus norvegicus [9] = assay: Time to produce onset of action for inhibition of Angiotensin II pressor response in conscious, normotensive rats at 0.1 mg/kg po; format: functional; summary of the method: as §2
# Rattus norvegicus [10] = assay: Time to produce onset of action for inhibition of Angiotensin II pressor response in conscious, normotensive rats at 0.3 mg/kg po; format: functional; summary of the method: as §2
# Rattus norvegicus [11] = assay: Time to produce onset of action for inhibition of Angiotensin II pressor response in conscious, normotensive rats at 0.3 mg/kg iv; format: functional; summary of the method: as §2
# Rattus norvegicus [12] = assay: Time to produce onset of action for inhibition of Angiotensin II pressor response in conscious, normotensive rats 1 at mg/kg iv; format: functional; summary of the method: as §2
# Rattus norvegicus [13] = assay: Peak percent inhibition of Angiotensin II pressor response in conscious, normotensive rats 1 at mg/kg iv; format: functional; summary of the method: as §1
# Rattus norvegicus [14] = assay: Peak percent inhibition of Angiotensin II pressor response in conscious, normotensive rats at 1 mg/kg iv; format: functional; summary of the method: as §1
# Rattus norvegicus [15] = assay: Time to produce onset of action for inhibition of Angiotensin II pressor response in conscious, normotensive rats at 1 mg/kg iv; Not active; format: functional, organism-based; design: dose 1 mg/kg; summary of the method: as §2
# Rattus norvegicus [16] = assay: Peak percent inhibition of Angiotensin II pressor response in conscious, normotensive rats at 1 mg/kg iv (no. of animals treated); format: functional; summary of the method: as §1
# Rattus norvegicus [17] = assay: Time to produce onset of action for inhibition of pressor response in conscious, normotensive rats at 3 mg/kg po (no. of animals treated); format: functional; summary of the method: as §2
# Rattus norvegicus [18] = assay: Peak percent inhibition of Angiotensin II pressor response in conscious, normotensive rats at 0.3 mg/kg po (no. of animals treated); format: functional; summary of the method: as §1
# Rattus norvegicus [19] = assay: Time to produce onset of action for inhibition of pressor response in conscious, normotensive rats at 1 mg/kg iv (no. of animals treated); format: functional; summary of the method: as §2
# Rattus norvegicus [20] = assay: Peak percent inhibition of Angiotensin II pressor response in conscious, normotensive rats at 0.3 mg/kg iv (no. of animals treated); format: functional; summary of the method: as §1
# Rattus norvegicus [21] = assay: Time to produce onset of action for inhibition of pressor response in conscious, normotensive rats 0.3 mg/kg po (no. of animals treated); format: functional; summary of the method: as §2
# Rattus norvegicus [22] = assay: Time to produce onset of action for inhibition of pressor response in conscious, normotensive rats at 0.3 mg/kg iv (no. of animals treated); format: functional; summary of the method: as §2
# Rattus norvegicus [23] = assay: Peak percent inhibition of Angiotensin II pressor response in conscious, normotensive rats at 3 mg/kg po (no. of animals treated); format: functional; summary of the method: as §1
# Rattus norvegicus [24] = assay: Peak percent inhibition of Angiotensin II pressor response in conscious, normotensive rats at 3 mg/kg iv (no. of animals treated); format: functional; summary of the method: as §1
# Rattus norvegicus [25] = assay: Time to produce onset of action for inhibition of pressor response in conscious, normotensive rats at 3 mg/kg iv (no. of animals treated); format: functional; summary of the method: as §2
# Rattus norvegicus [26] = assay: Time to produce onset of action for inhibition of pressor response in conscious, normotensive rats at 0.3 mg/kg po (no. of animals treated); format: functional; summary of the method: as §2
# Rattus norvegicus [27] = assay: Time to produce onset of action for inhibition of pressor response in conscious, normotensive rats at 0.1 mg/kg iv (no. of animals treated); format: functional; summary of the method: as §2
# Rattus norvegicus [28] = assay: Peak percent inhibition of Angiotensin II pressor response in conscious, normotensive rats at 1 mg/kg po (no. of animals treated); format: functional; summary of the method: as §1
# Rattus norvegicus [29] = assay: Peak percent inhibition of Angiotensin II pressor response in conscious, normotensive rats at 0.1 mg/kg iv (no. of animals treated); format: functional; summary of the method: as §1
# Rattus norvegicus [30] = assay: Time to produce onset of action for inhibition of pressor response in conscious, normotensive rats at 1 mg/kg po (no. of animals treated); format: functional; summary of the method: as §2
# Rattus norvegicus [31] = assay: Time to produce onset of action for inhibition of Angiotensin II pressor response in conscious, normotensive rats at 0..3 mg/kg iv; format: functional; summary of the method: as §2
smiles,measurement,setting,value
CCCc1nn(CC(F)(F)F)c(C(=O)O)c1Cc1ccc(-c2ccccc2-c2nn[nH]n2)cc1,inhibition in vivo at 1 mg/kg,Rattus norvegicus [1],75%
same,Duration,Rattus norvegicus [2],~5 h
same,inhibition in vivo at 0.1 mg/kg,Rattus norvegicus [3],62%
same,Duration,Rattus norvegicus [4],>23 h
same,inhibition in vivo at 0.1 mg/kg,Rattus norvegicus [5],54%
same,inhibition in vivo at 0.3 mg/kg,Rattus norvegicus [6],93%
same,inhibition in vivo at 0.3 mg/kg,Rattus norvegicus [7],66%
same,IC50,[8],1.6 nM
same,Duration,Rattus norvegicus [9],~2 h
same,Duration,Rattus norvegicus [10],>3 h
same,Duration,Rattus norvegicus [11],>24 h
CCCCc1nn(-c2ccccc2)c(C(=O)O)c1Cc1ccc(-c2ccccc2-c2nn[nH]n2)cc1,Duration,Rattus norvegicus [12],>6 h
same,IC50,[8],2.9 nM
same,Inhibition,Rattus norvegicus [13],96%
CCCCc1nn(-c2c(Cl)cccc2Cl)c(C(=O)OCC)c1Cc1ccc(-c2ccccc2-c2nn[nH]n2)cc1,inhibition in vivo at 1 mg/kg,Rattus norvegicus [14],16%
same,Duration,Rattus norvegicus [15],inactive
CCCCc1nc(Cl)c(CO)n1Cc1ccc(-c2ccccc2-c2nnn[nH]2)cc1 [LOSARTAN],inhibition in vivo at 1 mg/kg,Rattus norvegicus [16],78%
same,Duration,Rattus norvegicus [17],>4.5 h
same,inhibition in vivo at 0.3 mg/kg,Rattus norvegicus [18],36%
same,Duration,Rattus norvegicus [19],>6 h
same,inhibition in vivo at 0.3 mg/kg,Rattus norvegicus [20],52%
same,Duration,Rattus norvegicus [21],>3.5 h
same,Duration,Rattus norvegicus [22],5.5 h
same,inhibition in vivo at 3 mg/kg,Rattus norvegicus [23],94%
CCCCc1nc(-c2ccccc2)c(C(=O)O)n1Cc1ccc(-c2ccccc2-c2nn[nH]n2)cc1,inhibition in vivo at 3 mg/kg,Rattus norvegicus [24],100%
same,IC50,[8],2.1 nM
same,Duration,Rattus norvegicus [25],>24 h
CCCCc1nc(Cl)c(C(=O)O)n1Cc1ccc(-c2ccccc2-c2nn[nH]n2)cc1 [CARBOXYLIC ACID METABOLITE],inhibition in vivo at 0.3 mg/kg,Rattus norvegicus [18],63%
same,Duration,Rattus norvegicus [26],2.8 h
same,Duration,Rattus norvegicus [27],~4 h
same,inhibition in vivo at 1 mg/kg,Rattus norvegicus [28],72%
same,inhibition in vivo at 0.1 mg/kg,Rattus norvegicus [29],63%
same,Duration,Rattus norvegicus [30],>7 h
same,inhibition in vivo at 0.3 mg/kg,Rattus norvegicus [20],100%
same,Duration,Rattus norvegicus [22],>29 h
CCCc1nn(Cc2ccccc2)c(C(=O)O)c1Cc1ccc(-c2ccccc2-c2nn[nH]n2)cc1,inhibition in vivo at 1 mg/kg,Rattus norvegicus [1],100%
same,Duration,Rattus norvegicus [4],>23 h
same,inhibition in vivo at 0.3 mg/kg,Rattus norvegicus [6],95%
same,inhibition in vivo at 0.3 mg/kg,Rattus norvegicus [7],82%
same,Duration,Rattus norvegicus [31],>24 h
same,IC50,[8],0.42 nM
same,Duration,Rattus norvegicus [10],>4 h
